Measured values taken from ChEMBL document CHEMBL1759851, “Facile synthesis and stereochemical investigation of Mannich base derivatives: evaluation of antioxidant property and antituberculostic potency” (2011).

How the values were obtained:
Type in all cases: functional
[1] = tested on: Radical scavenging activity; assay: Antioxidant activity assessed as DPPH radical scavenging activity at 100 ug/mL after 30 mins
Summary of the method: (§1)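 Oxime ethers tested by DPPH radical scavenging (Blois method, slightly modified). Sample and DPPH solution mixed gently and left at room temperature for 30 min. Optical density read at 530 nm on a microplate reader. Scavenging reported as % inhibition at each test concentration.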

[2] = tested on: Mycobacterium tuberculosis; assay: Antituberculosis activity against Mycobacterium tuberculosis H37Rv
Summary of the method: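 Zone-of-inhibition assay against M. tuberculosis H37Rv. Zone diameters were scored on an activity index: 0–5 mm, 6–10 mm (+), 11–15 mm (++), 16–20 mm (+++), and a top band (++++) for larger zones.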

[3] = tested on: Radical scavenging activity; assay: Antioxidant activity assessed as DPPH radical scavenging activity at 200 ug/mL after 30 mins; summary of the method: as §1
[4] = tested on: Radical scavenging activity; assay: Antioxidant activity assessed as DPPH radical scavenging activity at 400 ug/mL after 30 mins; summary of the method: as §1
[5] = tested on: Radical scavenging activity; assay: Antioxidant activity assessed as DPPH radical scavenging activity at 10 ug/mL after 30 mins; summary of the method: as §1
[6] = tested on: Radical scavenging activity; assay: Antioxidant activity assessed as DPPH radical scavenging activity at 800 ug/mL after 30 mins; summary of the method: as §1

Structure (SMILES) | inhibition [1] [%] | inhibition zone (IZ) [2] | inhibition [3] [%] | inhibition [4] [%] | inhibition [5] [%] | inhibition [6] [%]
CO/N=C1\[C@H]2CCC[C@@H]1[C@H](c1cccc(OC)c1)N[C@@H]2c1cccc(OC)c1 | 13.5 |  |  |  |  | 
CO/N=C1\[C@H]2CCC[C@@H]1[C@H](c1ccccc1Cl)N(C)[C@@H]2c1ccccc1Cl | 11.4 | 11 mm |  |  |  | 
CO/N=C1\[C@H]2CCC[C@@H]1[C@H](c1ccc(C(C)C)cc1)N[C@@H]2c1ccc(C(C)C)cc1 | 15.3 | 6 mm |  |  |  | 
CO/N=C1\[C@H]2CCC[C@@H]1[C@H](c1ccc(Cl)cc1)N(C)[C@@H]2c1ccc(Cl)cc1 | 11.9 | 11 mm |  |  |  | 
CO/N=C1\[C@H]2CCC[C@@H]1[C@H](c1ccccc1)N[C@@H]2c1ccccc1 | 10.5 | 0 mm | 18.7 | 24.4 |  | 
CO/N=C1\[C@H]2CCC[C@@H]1[C@H](c1ccc(OCc3ccccc3)cc1)N[C@@H]2c1ccc(OCc2ccccc2)cc1 | 27.9 | <=21 mm | 47.8 |  |  | 
CO/N=C1\[C@H]2CCC[C@@H]1[C@H](c1ccccc1OC)N(C)[C@@H]2c1ccccc1OC | 15.4 |  | 24.9 | 40.2 |  | 
CO/N=C1\[C@H]2CCC[C@@H]1[C@H](c1ccc(Br)cc1)N[C@@H]2c1ccc(Br)cc1 | 5.72 | 0 mm |  |  |  | 
CCOc1ccc([C@H]2N[C@@H](c3ccc(OCC)cc3)[C@H]3CCC[C@@H]2/C3=N\OC)cc1 | 23.2 | 6 mm | 30.8 |  |  | 
CO/N=C1\[C@H]2CCC[C@@H]1[C@H](c1ccc(C)cc1)N[C@@H]2c1ccc(C)cc1 | 14.5 | 0 mm |  |  |  | 
CO/N=C1\[C@H]2CCC[C@@H]1[C@H](c1ccccc1C)N[C@@H]2c1ccccc1C | 9.5 | 0 mm |  |  |  | 
CO/N=C1\[C@H]2CCC[C@@H]1[C@H](c1ccccc1F)N[C@@H]2c1ccccc1F | 2.33 | 11 mm |  |  |  | 
CO/N=C1\[C@H]2CCC[C@@H]1[C@H](c1ccccc1)N(C)[C@@H]2c1ccccc1 | 10.7 |  | 13.8 |  |  | 
CO/N=C1\[C@H]2CCC[C@@H]1[C@H](c1ccccc1Cl)N[C@@H]2c1ccccc1Cl | 6.47 | 6 mm |  |  |  | 
CO/N=C1\[C@H]2CCC[C@@H]1[C@H](c1ccc(OC)cc1)N[C@@H]2c1ccc(OC)cc1 | 13.9 | 6 mm |  |  |  | 
CCc1ccc([C@H]2N[C@@H](c3ccc(CC)cc3)[C@H]3CCC[C@@H]2/C3=N\OC)cc1 | 11.9 | 0 mm |  |  |  | 
CO/N=C1\[C@H]2CCC[C@@H]1[C@H](c1ccc(F)cc1)N(C)[C@@H]2c1ccc(F)cc1 | 2.4 | <=21 mm |  |  |  | 
O=C1O[C@H]([C@@H](O)CO)C(O)=C1O |  |  |  |  | 98.5 | 
CCOc1ccccc1[C@H]1N[C@@H](c2ccccc2OCC)[C@H]2CCC[C@@H]1/C2=N\OC | 10.2 | 6 mm |  |  |  | 

Structure (SMILES) | inhibition [1] [%] | inhibition zone (IZ) [2] | inhibition [3] [%] | inhibition [4] [%] | inhibition [5] [%] | inhibition [6] [%]
CO/N=C1\[C@H]2CCC[C@@H]1[C@H](c1cccc(OC)c1)N(C)[C@@H]2c1cccc(OC)c1 | 10.7 |  | 13.8 | 26.8 |  | 
CO/N=C1\[C@H]2CCC[C@@H]1[C@H](c1ccccc1Br)N[C@@H]2c1ccccc1Br | 5.28 |  |  |  |  | 
CO/N=C1\[C@H]2CCC[C@@H]1[C@H](c1ccc(Cl)cc1)N[C@@H]2c1ccc(Cl)cc1 | 6.58 | 11 mm |  |  |  | 
CO/N=C1\[C@H]2CCC[C@@H]1[C@H](c1ccccc1OC)N[C@@H]2c1ccccc1OC | 16 | 6 mm | 20.7 |  |  | 
CO/N=C1\[C@H]2CCC[C@@H]1[C@H](c1cccc(Cl)c1)N[C@@H]2c1cccc(Cl)c1 | 4.77 | 0 mm |  |  |  | 
CO/N=C1\[C@H]2CCC[C@@H]1[C@H](c1ccc(F)cc1)N[C@@H]2c1ccc(F)cc1 | 3.6 | 16 mm |  |  |  | 
CCCOc1ccc([C@H]2N[C@@H](c3ccc(OCCC)cc3)[C@H]3CCC[C@@H]2/C3=N\OC)cc1 | 23.9 | 6 mm | 38.5 |  |  | 
CO/N=C1\[C@H]2CCC[C@@H]1[C@H](c1ccc(C)cc1)N(C)[C@@H]2c1ccc(C)cc1 | 19.8 | 6 mm | 22 |  |  | 
CO/N=C1\[C@H]2CCC[C@@H]1[C@H](c1ccc(OC(C)=O)c(OC)c1)N[C@@H]2c1ccc(OC(C)=O)c(OC)c1 | 32.4 |  | 52.9 | 78.3 |  | 88.8
CO/N=C1\[C@H]2CCC[C@@H]1[C@H](c1ccc(SC)cc1)N[C@@H]2c1ccc(SC)cc1 | 17.6 | 11 mm | 22.5 |  |  | 
NNC(=O)c1ccncc1 [ISONIAZID] |  | <=21 mm |  |  |  | 
CO/N=C1\[C@H]2CCC[C@@H]1[C@H](c1ccc(Br)cc1)N(C)[C@@H]2c1ccc(Br)cc1 | 12.1 | 0 mm |  |  |  | 
CO/N=C1\[C@H]2CCC[C@@H]1[C@H](c1ccccc1C)N(C)[C@@H]2c1ccccc1C | 15.3 | 6 mm |  |  |  | 
C=CCOc1ccc([C@H]2N[C@@H](c3ccc(OCC=C)cc3)[C@H]3CCC[C@@H]2/C3=N\OC)cc1 | 21.7 | <=21 mm | 25.8 | 31.8 |  | 
CCCCOc1ccc([C@H]2N[C@@H](c3ccc(OCCCC)cc3)[C@H]3CCC[C@@H]2/C3=N\OC)cc1 | 27.8 | 6 mm | 43.9 |  |  | 
CO/N=C1\[C@H]2CCC[C@@H]1[C@H](c1ccc(OC)cc1)N(C)[C@@H]2c1ccc(OC)cc1 | 20.9 | 6 mm | 41.9 | 58.8 |  | 
CO/N=C1\[C@H]2CCC[C@@H]1[C@H](c1cccc(F)c1)N[C@@H]2c1cccc(F)c1 | 0.97 | 6 mm |  |  |  | 
CO/N=C1\[C@H]2CCC[C@@H]1[C@H](c1cccc(Br)c1)N[C@@H]2c1cccc(Br)c1 | 4.35 |  |  |  |  | 
